The results in this text go back to article PMC3419596 (Cell stem cell, 2012).

The test system of one data set is T-GFP mESCs. The data set can be described thus: Mesoderm inhibition assay, T-GFP mESC flow cytometry. Type of data set: cell-based, mouse. Particulars: added at day 1 of differentiation.
A further data set concerns Myh6-GFP mESC. Kind of data set: mESC cardiogenesis assay, Myh6-GFP reporter. Type of data set: cell-based, mouse.
For data set [1], the target named is TGFBR2 (Homo sapiens, UniProt P37173). The data set can be described thus: TGFBR2 protein levels by Western blot. Type of data set: cell-based. Particulars: HEK293T, DLD1 and A549 cells, 5μM. (Immunoblotting shows a protein as a band on a membrane.)
Chain of TGFBR2 (Homo sapiens, UniProt P37173) (P37173 23-567): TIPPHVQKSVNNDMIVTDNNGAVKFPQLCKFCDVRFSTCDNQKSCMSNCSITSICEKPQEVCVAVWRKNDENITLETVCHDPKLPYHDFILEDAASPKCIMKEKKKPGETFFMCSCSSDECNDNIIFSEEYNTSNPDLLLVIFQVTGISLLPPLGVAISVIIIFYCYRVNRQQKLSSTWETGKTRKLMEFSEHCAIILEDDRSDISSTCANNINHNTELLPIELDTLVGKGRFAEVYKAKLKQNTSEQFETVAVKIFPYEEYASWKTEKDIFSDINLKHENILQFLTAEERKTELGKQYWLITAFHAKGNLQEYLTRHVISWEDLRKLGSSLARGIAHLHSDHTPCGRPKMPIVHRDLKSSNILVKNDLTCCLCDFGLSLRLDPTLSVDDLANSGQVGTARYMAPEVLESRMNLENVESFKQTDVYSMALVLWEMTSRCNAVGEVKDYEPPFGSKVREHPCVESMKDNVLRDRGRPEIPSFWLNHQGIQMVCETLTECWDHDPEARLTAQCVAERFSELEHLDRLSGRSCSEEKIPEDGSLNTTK
Data set [2] has as its system TGFBR2. Kind of data set: TGFBR2 protein levels by Western blot. Type of data set: cell-based, human. Particulars: overexpressed in HEK293T, 24h, 5μM.
Another data set deals with mESC. Kind of data set: RT-qPCR of germ layer and lineage markers in mESC. Type of data set: cell-based, mouse.
For another data set, the system named is TGFβ2 signaling. Kind of data set: SBE4-Luc. Type of data set: cell-based, human. Particulars: for IC50: read-out: IC50 TGFβ2 signaling inhibition (SBE4-Luc). The procedure, abridged:
(§1)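 HEK293T cells grown in high-glucose DMEM with 1% FBS are co-transfected with SBE4-firefly luciferase and CMV-Renilla luciferase. After 12 h adhesion they are stimulated with Activin A or TGFβ2 (15 ng/ml each), with inhibitor added at the same time. Luminescence is read by dual-luciferase assay. IC50 comes from a log(inhibitor) vs normalized response fit, with toxic doses excluded; Emax is given as % inhibition. Data are mean ± SEM.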

A further data set has as its system H9 hESC. The data set can be described thus: hESC. Type of data set: cell-based, human.
Data set [3] relates to Cripto−/− mESC, Activin A-induced mesoderm. Kind of data set: T gene expression in Cripto−/− mESC, mesoderm induced by Activin A. Type of data set: cell-based, mouse. The procedure, abridged: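 Mesoderm assay in Cripto−/− mESCs under serum-free conditions. At day 2 of embryoid body formation, cells are given 15 ng/ml Activin A plus test compound. T (Brachyury) mRNA is quantified by RT-qPCR (SYBR Green) on cDNA from total RNA and compared with no-Activin and Activin-alone controls. Data are mean ± SEM of ≥3 biological replicates; Student's t-test.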

The test system of another data set is HEK293T cells. Kind of data set: Toxicity control for inhibitory activity. Type of data set: cell-based, human. The procedure, abridged:
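Toxicity in the reporter assays is judged from Renilla luciferase levels, Alamar Blue viability or microscopy. Doses judged toxic are removed before IC50/EC50 curve fitting.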

The test system of data set [4] is TGFBR2. Kind of data set: TGFBR2 internalization. Type of data set: cell-based. The conditions noted are these: HA-TGFBR2-mCherry, presence of TGFβ2 ligand.
The test system of another data set is BMP signaling. Kind of data set: BMP signaling inhibition. Type of data set: cell-based.
The test system of the next data set is Wnt signaling. Kind of data set: Wnt signaling inhibition. Type of data set: cell-based.
Data set [5] addresses type II (TGFBR2) TGFβ receptor (Homo sapiens, UniProt P37173). Kind of data set: TGFBR2 kinase activity. Type of data set: biochemical.
The test system of another data set is HA-TGFBR2-mCherry. Kind of data set: Flow cytometry receptor degradation assay with HA-TGFBR2-mCherry in HEK293T. Type of data set: cell-based, human. A general note: In flow cytometry, cells or beads pass a laser one at a time.
For data set [6], the system named is SMAD2/3 phosphorylation induced by TGFβ2. The data set can be described thus: p-SMAD2/3 Western blot in HEK293T cells, TGFβ2 stimulation. Type of data set: cell-based, human. The procedure, abridged: (§2)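 HEK293T cells are treated with test compound and stimulated with Activin A or TGFβ. Cells are washed in cold PBS, lifted with enzyme-free buffer and lysed in ice-cold RIPA with protease and phosphatase inhibitors. Lysates are run on 10% SDS-Tris-glycine gels, blotted to PVDF and blocked and probed in 5% skim milk/TBST; detection by ECL or infrared imaging. p-SMAD2/3 is normalized to GAPD and total SMAD2/3 and reported as % inhibition.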

A further data set concerns calcium channel. Kind of data set: Calcium inhibition as mechanism of ITD-1 activities.
Another data set has as its system Activin A signaling. The data set can be described thus: SBE4-Luc. Type of data set: cell-based, human. Particulars: HEK293T, Activin A 15ng/ml. The procedure, abridged: as §1
The test system of data set [7] is Activin A signaling (Lefty1 target gene). The data set can be described thus: Lefty1 mRNA in Cripto−/− mESC, Activin A-induced. Type of data set: cell-based, mouse. The conditions noted are these: 5μM, Cripto−/− mESCs. The procedure, abridged: (§3)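 Cripto−/− mESCs are moved to serum-free conditions. At day 2 of embryoid body formation they receive 15 ng/ml Activin A or 15 ng/ml TGFβ2 together with test compound. Lefty1 mRNA is measured by RT-qPCR (SYBR Green) on cDNA from total RNA. The TGFβ2 arm is also run as a time course, with a serum-free-medium-alone control. Data are mean ± SEM of ≥3 biological replicates; Student's t-test.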

For data set [8], the system named is other tyrosine kinase receptors. The data set can be described thus: Levels of other tyrosine kinase receptors. Type of data set: cell-based.
For data set [9], the system named is Cripto−/− mESC, TGFβ2-induced mesoderm. Kind of data set: T gene expression in Cripto−/− mESC, mesoderm induced by TGFβ2. Type of data set: cell-based, mouse. The procedure, abridged:
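Cripto−/− mESC were moved to serum-free conditions as embryoid bodies. At day 2 of EB formation they received 15 ng/ml TGFβ2 together with test compound. T expression was measured by RT-qPCR. Comparisons were made against a no-TGFβ2 control and against TGFβ2 alone. Mean ± SEM of ≥3 biological replicates; Student's t-test.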

A further data set deals with TGFBR1. Kind of data set: TGFBR1 protein levels by Western blot, overexpressed in HEK293T. Type of data set: cell-based, human. The conditions noted are these: 24h, 5μM.
Data set [10] relates to SMAD2/3 phosphorylation induced by Activin A. Kind of data set: p-SMAD2/3 Western blot in HEK293T cells, Activin A stimulation. Type of data set: cell-based, human. The procedure, abridged:
as §2

The subject of data set [11] is TGFβ2 signaling (Lefty1 target gene). The data set can be described thus: Lefty1 mRNA in Cripto−/− mESC, TGFβ2-induced. Type of data set: cell-based, mouse. Particulars: Cripto−/− mESCs. The procedure, abridged: as §3
The target of data set [12] is type I (TGFBR1) TGFβ receptor (Homo sapiens, UniProt P36897). The data set can be described thus: TGFBR1 kinase activity. Type of data set: biochemical.
Chain of type I (TGFBR1) TGFβ receptor (P36897 34-503, species assumed): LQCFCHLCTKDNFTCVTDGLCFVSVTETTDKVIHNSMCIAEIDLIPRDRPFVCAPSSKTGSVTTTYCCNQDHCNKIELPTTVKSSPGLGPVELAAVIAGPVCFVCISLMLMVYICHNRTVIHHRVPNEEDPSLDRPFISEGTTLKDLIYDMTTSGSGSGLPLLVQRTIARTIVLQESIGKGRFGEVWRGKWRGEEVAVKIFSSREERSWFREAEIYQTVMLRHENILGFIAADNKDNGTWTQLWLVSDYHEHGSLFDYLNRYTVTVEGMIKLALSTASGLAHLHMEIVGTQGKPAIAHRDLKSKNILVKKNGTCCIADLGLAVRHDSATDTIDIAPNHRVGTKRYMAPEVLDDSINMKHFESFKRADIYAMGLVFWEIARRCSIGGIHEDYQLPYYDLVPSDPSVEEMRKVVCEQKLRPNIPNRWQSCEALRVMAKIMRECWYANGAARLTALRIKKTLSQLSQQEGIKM
Where [13] appears, read: added day 3-5 of differentiation.
The mark [14] stands for this setting: given at day 1 of differentiation.

Entries after “also recorded” stand apart in the source; their conditions may differ. Where two headings read alike, the source gives them in different places. A value given as a limit tells only on which side of the number the result lay.

Chain of type II (TGFBR2) TGFβ receptor (P37173 23-567, species assumed): as the sequence (P37173 23-567) above

As for `c1cc(-c2cnn3cc(-c4ccc(OCCN5CCCCC5)cc4)cnc23)ccn1` [Dorsomorphin], the “mesoderm induction (T-GFP+ cells)” value in the data set with T-GFP mESCs is recorded as “did not affect mesoderm”.

In the case of `CCOC(=O)C1=C(C)NC2=C(C(=O)CC(C)(C)C2)C1c1ccc(-c2ccccc2)cc1` (stereo not drawn) [ITD-1(+)], the “cardiogenesis (Myh6-GFP)” value in the data set with Myh6-GFP mESC (setting [13]) is “drove cardiomyogenesis”.

Usually IC50 stands for the concentration at which inhibition is half-maximal. Take `CCOC(=O)C1=C(C)NC2=C(C(=O)CC(C)(C)C2)C1c1ccc(-c2ccccc2)cc1` (stereo not drawn) [ITD-1]: the “endogenous TGFBR2 levels” value on TGFBR2 [1] was “decreased endogenous TGFBR2 levels”. Also, in the data set on TGFBR2 [2], the TGFBR2 protein levels entry is given as “strongly downregulated TGFBR2 protein levels”. Moreover, in the data set with mESC (setting [14]), the “germ layer markers at day 5 (RT-qPCR)” value is given as “induced ectoderm at the expense of mesoderm”; the “lineage markers at day 10 (RT-qPCR)” value is “markers for mesoderm tissues such as heart, endothelium, smooth muscle and blood were all downregulated, while neural markers were upregulated”. In the data set on mESC (mESC treated day 3-5), the “marker expression at day 5 (RT-qPCR)” value was “only the cardiac progenitor specific markers Kdr and Mesp1 were increased”; the “marker expression at day 10 (RT-qPCR)” value is given as “only cardiac-specific markers were increased”. Moreover, the “efficacy of TGFβ2 signaling inhibition (Emax, % inhibition)” value in the data set on TGFβ2 signaling (HEK293T, SBE4-Luc) is given as 92%. In the data set on TGFβ2 signaling (HEK293T, TGFβ2 15ng/ml), the IC50 was found to be 850 nM. In addition, in the data set with H9 hESC (added day 1-5, analysed day 6), the “enhancement of TNNT2+ cardiomyocyte yield” value is on record as ~ 30% and the “resulting cardiomyocytes (TNNT2+)” value was ~ 60%. Further, the “mesoderm induced by Activin A (T gene expression)” value in data set [3] is on record as “not by Activin A”. In addition, the “toxicity as cause of inhibitory activity” value in the data set with HEK293T cells is “Toxicity was not responsible”. In the data set on TGFBR2 [4], the “immediate internalization of TGFBR2” value is reported as “did not block immediate internalization of TGFBR2”. The BMP signaling inhibition result with BMP signaling is listed as “not inhibited”. The Wnt signaling inhibition entry in the data set with Wnt signaling was “did not inhibit Wnt signaling; also recorded: not inhibited”. The “cardiogenesis (Myh6-GFP)” value in the data set on Myh6-GFP mESC (added day 1-3 of differentiation, before mesoderm induction) is on record as “completely abolished cardiogenesis”. Further, the “cardiogenesis (Myh6-GFP)” value in the data set with Myh6-GFP mESC (setting [13]) is “drove cardiomyogenesis; also recorded: optimally promoted cardiogenesis and beating cell clusters”. The TGFBR2 kinase activity result in data set [5] was “did not block the kinase activity”. The “Emax, maximal depletion of HA-TGFBR2” value with HA-TGFBR2-mCherry (cell surface receptor) is on record as ~ 80%. Also, in the data set with HA-TGFBR2-mCherry (time course, flow cytometry), the “time needed to reduce TGFBR2 levels” value is reported as “At least 6 h” and the “time of maximum reduction of TGFBR2 levels” value is on record as at most 24 h. Further, in the data set on HA-TGFBR2-mCherry (total receptor), the “Emax, maximal depletion of TGFBR2-mCherry” value is ~ 50%. Also, in [6], the “phosphorylation of SMAD2/3 induced by TGFβ2” value is listed as “potently blocked phosphorylation”. In addition, in the data set with calcium channel, the “role of calcium inhibition in ITD-1 activities” value is recorded as “no evidence was found for a role through calcium inhibition”. Besides, the “Activin A signal inhibition (SBE4-Luc)” value in the data set with Activin A signaling was “weak and partial inhibitor”. For the same molecule, in [7], the “induction of Lefty1 in response to Activin A” value was “not to Activin A”. Besides, the “mesoderm induction (T-GFP+ cells)” value in the data set with T-GFP mESCs was “diminished the number of mesoderm cells”. Besides, the “effect on other tyrosine kinase receptors” value in [8] is listed as “did not affect other tyrosine kinase receptors”. The “mesoderm induced by TGFβ (T gene expression)” value in [9] was “selectively blocked mesoderm induced by TGFβ”. Also, the TGFBR1 protein levels entry in the data set on TGFBR1 was “did not affect TGFBR1”. In addition, in data set [10], the “phosphorylation of SMAD2/3 in response to Activin A” value is “only minimally”. Moreover, in data set [11] (5μM), the “induction of Lefty1 in response to TGFβ2” value is on record as “effectively blocked induction”. In addition, the “additional time needed to inhibit Lefty1 expression compared to SB-431542” value in data set [11] (TGFβ2 treatment) was ~ 3 h. Besides, the TGFBR1 kinase activity entry in data set [12] is “did not block the kinase activity”.

On to `c1ccc(-c2[nH]ncc2-c2ccnc3ccccc23)nc1` [LY-364947, reference compound], for which, in the data set on Myh6-GFP mESC (setting [13]), the “cardiogenesis (Myh6-GFP)” value is reported as “drove cardiomyogenesis”. Moreover, the “mesoderm induction (T-GFP+ cells)” value with T-GFP mESCs is listed as “diminished the number of mesoderm cells”.

Turning to `NC(=O)c1ccc(-c2nc(-c3ccc4c(c3)OCO4)c(-c3ccccn3)[nH]2)cc1` [SB-431542, reference compound], the IC50 with TGFβ2 signaling (Homo sapiens, HEK-293T) worked out at 70 nM. For the same molecule, the “cardiogenesis in hESC” value with H9 hESC (mesoderm patterning stage, data not shown) is recorded as “completely blocked cardiogenesis”. Besides, the “immediate internalization of TGFBR2” value in the data set on TGFBR2 [4] is on record as “abolished internalization”. In addition, the “cardiogenesis (Myh6-GFP)” value with Myh6-GFP mESC (setting [13]) is reported as “drove cardiomyogenesis”. Besides, in the data set on T-GFP mESCs, the “mesoderm induction (T-GFP+ cells)” value was “diminished the number of mesoderm cells”.

For IWP, the “mesoderm induction (T-GFP+ cells)” value with T-GFP mESCs was “diminished the number of mesoderm cells”.

B1: TGFβ2: TGFβ family member ligand added to ESC cultures (protein, UniProt P61812 303-414, looked up)
Transforming growth factor …: ALDAAYCFRNVQDNCCLRPLYIDFKRDLGWKWIHEPKGYNANFCAGACPYLWSSDTQHSRVLSLYNTINPEASASPCCVSQDLEPLTILYYIGKTPKIEQLSNMIVKSCKCS
In the case of B1, the “cardiogenesis (Myh6-GFP)” value in the data set with Myh6-GFP mESC (setting [13]) was “inhibited cardiogenesis”.
